Assay results as given in ChEMBL document CHEMBL1148007, “Synthesis of new S-derivatives of clubbed triazolyl thiazole as anti-Mycobacterium tuberculosis agents” (Bioorg Med Chem, 2007).

Tested on: Mycobacterium tuberculosis
Experiment: Antitubercular activity against Mycobacterium tuberculosis H37Rv by MABA assay
Format: functional
Details: not given
Procedure, shortened: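 Actives re-tested at lower concentrations against H37Rv (ATCC 27294) in BACTEC 12B medium by Microplate Alamar Blue Assay. MIC taken as lowest concentration giving […] fluorescence reduction versus controls; rifampin reference.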
Work on `O=C(CCl)Nc1nc(Cc2nnc(S)n2NC(=O)c2ccc(Cl)cc2)cs1` yielded an MIC of 6.25 µM. `O=C(CSc1nnc(Cc2csc(NC(=O)c3ccccc3)n2)n1NC(=O)c1cccc([N+](=O)[O-])c1)N/N=C/c1ccccc1` gave an MIC of 0.39 µM. `O=C(CSc1nnc(Cc2csc(NC(=O)c3ccccc3)n2)n1NC(=O)c1ccc(Cl)cc1)N/N=C/c1ccccc1` showed an MIC of 3.13 µM. `NNC(=O)CSc1nnc(Cc2csc(NC(=O)c3ccccc3)n2)n1NC(=O)c1ccc(Cl)cc1` gave an MIC of 6.25 µM. With `COC(=O)CSc1nnc(Cc2csc(NC(C)=O)n2)n1NC(=O)c1ccc(Cl)cc1` the MIC was < 6.25 µg/mL. With `CC(=O)NNC(=O)CSc1nnc(Cc2csc(NCCC(=O)O)n2)n1NC(=O)c1cccc([N+](=O)[O-])c1` the MIC was < 6.25 µg/mL. In the case of `CC(=O)Nc1nc(Cc2nnc(SCc3nnc(S)n3N)n2NC(=O)c2ccc(Cl)cc2)cs1`, the MIC is reported as < 6.25 µg/mL. For `O=C(CSc1nnc(Cc2csc(NC(=O)CCl)n2)n1NC(=O)c1ccc(Cl)cc1)NNC(=O)c1ccccc1`, the MIC was < 6.25 µg/mL.

Tested on: Escherichia coli
Experiment: Antibacterial activity against Escherichia coli at 50 to 100 uM after 24 hrs by well diffusion method
Format: functional
Details: not given
Procedure, shortened: (§1)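 Nutrient agar plates with 10 mm wells cut by cork borer; 24-h subcultured bacteria swabbed on. Compounds dissolved in chloroform, 50 to 100 μM added to wells, gentamycin as standard. Incubated 24 h at 24–28 °C; inhibition zone diameter measured and converted to percent inhibition.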
`O=C(CCl)Nc1nc(Cc2nnc(S)n2NC(=O)c2ccc(Cl)cc2)cs1` gave an inhibition zone of 18 mm. With `O=C(CSc1nnc(Cc2csc(NC(=O)c3ccccc3)n2)n1NC(=O)c1cccc([N+](=O)[O-])c1)N/N=C/c1ccccc1` the inhibition zone was 25 mm. With `O=C(CSc1nnc(Cc2csc(NC(=O)c3ccccc3)n2)n1NC(=O)c1ccc(Cl)cc1)N/N=C/c1ccccc1` the inhibition zone was 23 mm. `NNC(=O)CSc1nnc(Cc2csc(NC(=O)c3ccccc3)n2)n1NC(=O)c1ccc(Cl)cc1` gave an inhibition zone of 26 mm. With `COC(=O)CSc1nnc(Cc2csc(NC(C)=O)n2)n1NC(=O)c1ccc(Cl)cc1` the inhibition zone was 10 mm. Compound `CC(=O)NNC(=O)CSc1nnc(Cc2csc(NCCC(=O)O)n2)n1NC(=O)c1cccc([N+](=O)[O-])c1` has an inhibition zone of 14 mm. For `CC(=O)Nc1nc(Cc2nnc(SCc3nnc(S)n3N)n2NC(=O)c2ccc(Cl)cc2)cs1`, the inhibition zone was 23 mm. With `O=C(CSc1nnc(Cc2csc(NC(=O)CCl)n2)n1NC(=O)c1ccc(Cl)cc1)NNC(=O)c1ccccc1` the inhibition zone was 21 mm.

Tested on: Staphylococcus aureus
Experiment: Antibacterial activity against Staphylococcus aureus at 50 to 100 uM after 24 hrs by well diffusion method
Format: functional
Details: not given
Procedure, shortened: as §1
`O=C(CCl)Nc1nc(Cc2nnc(S)n2NC(=O)c2ccc(Cl)cc2)cs1` showed an inhibition zone of 20 mm. For `O=C(CSc1nnc(Cc2csc(NC(=O)c3ccccc3)n2)n1NC(=O)c1cccc([N+](=O)[O-])c1)N/N=C/c1ccccc1`, the inhibition zone was 32 mm. With `O=C(CSc1nnc(Cc2csc(NC(=O)c3ccccc3)n2)n1NC(=O)c1ccc(Cl)cc1)N/N=C/c1ccccc1` the inhibition zone was 21 mm. In the case of `NNC(=O)CSc1nnc(Cc2csc(NC(=O)c3ccccc3)n2)n1NC(=O)c1ccc(Cl)cc1`, the inhibition zone is reported as 32 mm. Compound `COC(=O)CSc1nnc(Cc2csc(NC(C)=O)n2)n1NC(=O)c1ccc(Cl)cc1` has an inhibition zone of 20 mm. In the case of `CC(=O)NNC(=O)CSc1nnc(Cc2csc(NCCC(=O)O)n2)n1NC(=O)c1cccc([N+](=O)[O-])c1`, the inhibition zone is reported as 24 mm. Work on `CC(=O)Nc1nc(Cc2nnc(SCc3nnc(S)n3N)n2NC(=O)c2ccc(Cl)cc2)cs1` yielded an inhibition zone of 28 mm. `O=C(CSc1nnc(Cc2csc(NC(=O)CCl)n2)n1NC(=O)c1ccc(Cl)cc1)NNC(=O)c1ccccc1` showed an inhibition zone of 21 mm.

Tested on: Mycobacterium tuberculosis
Experiment: Antitubercular activity against Mycobacterium tuberculosis H37Rv at 6.25 ug/mL by MABA assay
Format: functional
Details: read-out: GI
Procedure, shortened: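 Primary screen against M. tuberculosis H37Rv (ATCC 27294) in BACTEC 12B medium by broth microdilution Microplate Alamar Blue Assay; fluorescent compounds run instead in BACTEC 460 radiometric system. Compounds above 95% inhibition counted active.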
Work on `O=C(CCl)Nc1nc(Cc2nnc(S)n2NC(=O)c2ccc(Cl)cc2)cs1` yielded an inhibition of growth at 6.25 µg/mL of 96%. `O=C(CSc1nnc(Cc2csc(NC(=O)c3ccccc3)n2)n1NC(=O)c1cccc([N+](=O)[O-])c1)N/N=C/c1ccccc1` gave an inhibition of growth at 6.25 µg/mL of 96%. For `O=C(CSc1nnc(Cc2csc(NC(=O)c3ccccc3)n2)n1NC(=O)c1ccc(Cl)cc1)N/N=C/c1ccccc1`, the inhibition of growth at 6.25 µg/mL was 96%. For `NNC(=O)CSc1nnc(Cc2csc(NC(=O)c3ccccc3)n2)n1NC(=O)c1ccc(Cl)cc1`, the inhibition of growth at 6.25 µg/mL was 96%.

Tested on: Salmonella typhi
Experiment: Antibacterial activity against Salmonella typhi at 50 to 100 uM after 24 hrs by well diffusion method
Format: functional, Salmonella enterica subsp. enterica serovar Typhi
Design: unit not given here
Details: not given
Procedure, shortened: as §1
With `O=C(CCl)Nc1nc(Cc2nnc(S)n2NC(=O)c2ccc(Cl)cc2)cs1` the Inhibition was 14. Work on `O=C(CSc1nnc(Cc2csc(NC(=O)c3ccccc3)n2)n1NC(=O)c1cccc([N+](=O)[O-])c1)N/N=C/c1ccccc1` yielded an Inhibition of 24. Work on `O=C(CSc1nnc(Cc2csc(NC(=O)c3ccccc3)n2)n1NC(=O)c1ccc(Cl)cc1)N/N=C/c1ccccc1` yielded an Inhibition of 21. For `NNC(=O)CSc1nnc(Cc2csc(NC(=O)c3ccccc3)n2)n1NC(=O)c1ccc(Cl)cc1`, the Inhibition was 24. Work on `COC(=O)CSc1nnc(Cc2csc(NC(C)=O)n2)n1NC(=O)c1ccc(Cl)cc1` yielded an Inhibition of 10. In the case of `CC(=O)NNC(=O)CSc1nnc(Cc2csc(NCCC(=O)O)n2)n1NC(=O)c1cccc([N+](=O)[O-])c1`, the Inhibition is reported as 14. With `CC(=O)Nc1nc(Cc2nnc(SCc3nnc(S)n3N)n2NC(=O)c2ccc(Cl)cc2)cs1` the Inhibition was 18. In the case of `O=C(CSc1nnc(Cc2csc(NC(=O)CCl)n2)n1NC(=O)c1ccc(Cl)cc1)NNC(=O)c1ccccc1`, the Inhibition is reported as 20.

Tested on: Pseudomonas aeruginosa
Experiment: Antibacterial activity against Pseudomonas aeruginosa at 50 to 100 uM after 24 hrs by well diffusion method
Format: functional
Details: not given
Procedure, shortened: as §1
Compound `O=C(CCl)Nc1nc(Cc2nnc(S)n2NC(=O)c2ccc(Cl)cc2)cs1` has an inhibition zone of 20 mm. Work on `O=C(CSc1nnc(Cc2csc(NC(=O)c3ccccc3)n2)n1NC(=O)c1cccc([N+](=O)[O-])c1)N/N=C/c1ccccc1` yielded an inhibition zone of 30 mm. With `O=C(CSc1nnc(Cc2csc(NC(=O)c3ccccc3)n2)n1NC(=O)c1ccc(Cl)cc1)N/N=C/c1ccccc1` the inhibition zone was 24 mm. `NNC(=O)CSc1nnc(Cc2csc(NC(=O)c3ccccc3)n2)n1NC(=O)c1ccc(Cl)cc1` showed an inhibition zone of 32 mm. For `COC(=O)CSc1nnc(Cc2csc(NC(C)=O)n2)n1NC(=O)c1ccc(Cl)cc1`, the inhibition zone was 16 mm. Compound `CC(=O)NNC(=O)CSc1nnc(Cc2csc(NCCC(=O)O)n2)n1NC(=O)c1cccc([N+](=O)[O-])c1` has an inhibition zone of 10 mm. Work on `CC(=O)Nc1nc(Cc2nnc(SCc3nnc(S)n3N)n2NC(=O)c2ccc(Cl)cc2)cs1` yielded an inhibition zone of 21 mm. For `O=C(CSc1nnc(Cc2csc(NC(=O)CCl)n2)n1NC(=O)c1ccc(Cl)cc1)NNC(=O)c1ccccc1`, the inhibition zone was 26 mm.

Tested on: not listed separately
Experiment: Cytotoxicity against Vero-C1008 cells at 6.25 to 50 ug/mL by neutral red uptake assay
Format: cell-based
Details: chlorocebus sabaeus
Procedure, shortened: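 Vero-C-1008 cells exposed to 6.25 to 50 μg/mL compound; viability read by neutral red uptake.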
In the case of `O=C(CCl)Nc1nc(Cc2nnc(S)n2NC(=O)c2ccc(Cl)cc2)cs1`, the Activity is reported as “Non-toxic”. With `O=C(CSc1nnc(Cc2csc(NC(=O)c3ccccc3)n2)n1NC(=O)c1cccc([N+](=O)[O-])c1)N/N=C/c1ccccc1` the Activity was “Non-toxic”. For `O=C(CSc1nnc(Cc2csc(NC(=O)c3ccccc3)n2)n1NC(=O)c1ccc(Cl)cc1)N/N=C/c1ccccc1`, the Activity was “Non-toxic”. With `NNC(=O)CSc1nnc(Cc2csc(NC(=O)c3ccccc3)n2)n1NC(=O)c1ccc(Cl)cc1` the Activity was “Non-toxic”. In the case of `COC(=O)CSc1nnc(Cc2csc(NC(C)=O)n2)n1NC(=O)c1ccc(Cl)cc1`, the Activity is reported as “Non-toxic”. In the case of `CC(=O)NNC(=O)CSc1nnc(Cc2csc(NCCC(=O)O)n2)n1NC(=O)c1cccc([N+](=O)[O-])c1`, the Activity is reported as “Non-toxic”. In the case of `CC(=O)Nc1nc(Cc2nnc(SCc3nnc(S)n3N)n2NC(=O)c2ccc(Cl)cc2)cs1`, the Activity is reported as “Non-toxic”. With `O=C(CSc1nnc(Cc2csc(NC(=O)CCl)n2)n1NC(=O)c1ccc(Cl)cc1)NNC(=O)c1ccccc1` the Activity was “Non-toxic”.
